# ChEMBL document CHEMBL1156438, “Resolvin D1 and its aspirin-triggered 17R epimer. Stereochemical assignments, anti-inflammatory properties, and enzymatic inactivation” (J Biol Chem, 2007)
# Calls of active or inactive are those of the source. The calls are words filed in the database; no cut-off is given here.
# Assays:
# Mus musculus [1] = assay: Antiinflammatory activity in FVB mouse peritonitis model assessed as reduction in zymosan-induced polymorphonuclear leukocytes infiltration at 10 ng, iv after 4 hrs; assay type: functional; parameters: scale not given: the % may be the effect or the level left
# How it was run: (§1)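 Male FVB mice, 6–8 weeks, isoflurane-anesthetized; compounds as carboxymethyl esters given iv by tail vein in 100 μl saline (0.05–50 μgkg–1 range), then zymosan A 1 mg/ml ip. Peritoneal lavage at 4 h; cells counted after trypan blue, differentials by Wright-Giemsa cytospin; reduction versus saline vehicle plus zymosan; mean ± S.E., n = 3.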
# Mus musculus [2] = assay: Antiinflammatory activity in FVB mouse peritonitis model assessed as reduction in zymosan-induced total leukocyte infiltration at 10 ng, iv after 4 hrs; assay type: functional; parameters: scale not given: the % may be the effect or the level left; how it was run: as §1
# Mus musculus [3] = assay: Antiinflammatory activity in FVB mouse peritonitis model assessed as reduction in zymosan-induced polymorphonuclear leukocyte infiltration at 1 ng, iv after 4 hrs; assay type: functional, organism-based; how it was run: as §1
# Mus musculus [4] = assay: Antiinflammatory activity in FVB mouse peritonitis model assessed as reduction in zymosan-induced polymorphonuclear leukocyte infiltration at 100 ng, iv after 4 hrs; assay type: functional; parameters: scale not given: the % may be the effect or the level left; how it was run: as §1
# [5] = Antiinflammatory activity in human polymorphonuclear leukocytes assessed as inhibition of n-formylmethionylleucylphenylalanine-stimulated transendothelial migration at 10 nM after 15 mins; assay type: functional; parameters: scale not given: the % may be the effect or the level left
# How it was run: (§2)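 Human PMNs from venous blood (Histopaque 1077/1119 double gradient, NH4Cl lysis, >90% pure) in HBSS pH 7.4, preincubated 15 min at room temperature with 0–1000 nm compound; 10^6 cells added atop HMEC-1 monolayers on Transwell inserts; 100 nm fMLP lower chamber; migration 30 min, 37 °C, quantified by MPO; expressed as % reduction versus untreated PMNs.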
# [6] = Antiinflammatory activity in human polymorphonuclear leukocytes assessed as inhibition of n-formylmethionylleucylphenylalanine-stimulated transendothelial migration at 1 uM after 15 mins; assay type: functional; parameters: scale not given: the % may be the effect or the level left; how it was run: as §2
# [7] = Antiinflammatory activity in human polymorphonuclear leukocytes assessed as inhibition of n-formylmethionylleucylphenylalanine-stimulated transendothelial migration after 15 mins; conditions: 0.25 h
# Mus musculus [8] = assay: Antiinflammatory activity in iv dosed FVB mouse peritonitis model assessed as reduction in zymosan-induced polymorphonuclear leukocyte infiltration at after 4 hrs; assay type: functional, organism-based
EC50 [7],SMILES,Activity (Mus musculus [1]),Activity (Mus musculus [2]),Activity (Mus musculus [3]),Activity (Mus musculus [4]),Activity [5],Activity [6],Activity (Mus musculus [8])
–,CC/C=C\C[C@@H](O)/C=C/C=C\C=C\C=C\C(=O)[C@@H](O)C/C=C\CCC(=O)O,41%,–,–,–,–,–,–
0.03 µM,CC/C=C\C[C@@H](O)/C=C/C=C\C=C\C=C\[C@@H](O)[C@@H](O)C/C=C\CCC(=O)O,–,23%,Active,35%,50%,65%,Dose-dependent effect
–,CC/C=C\CC(=O)/C=C/C=C\C=C\C=C\[C@@H](O)[C@@H](O)C/C=C\CCC(=O)O,inactive,–,–,–,–,–,–
0.03 µM,CC/C=C\C[C@H](O)/C=C/C=C\C=C\C=C\[C@@H](O)[C@@H](O)C/C=C\CCC(=O)O,–,8%,Active,35%,50%,–,Dose-dependent effect
